One series has as its system Dengue virus. In words: Antiviral activity against Dengue virus infected in BHK pD2-hRucPac-2ATG cells assessed as inhibition of viral replication at 10 uM after 3 days by luciferase reporter gene assay relative to control. The format is functional. As to conditions: for inhibition at 10 µM: 72 h. The method, boiled down:
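Renilla luciferase-bearing DENV subgenomic replicon BHK cells, kept on 3 μg/mL puromycin, seeded at 1.5 × 10^3/well without selection. Next day, 10 μM final compound in DMSO added to triplicate wells; MPA 1 μM as control inhibitor. After 3 days, medium swapped for live-cell Renilla substrate (1:1000, phenol-red-free DME, 10% FBS). Luminescence read; triplicate mean compared with DMSO-only wells.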
Background: A reporter such as luciferase makes a cellular process visible.

A further series concerns West Nile virus. In words: Antiviral activity against West Nile virus infected in BHK-WII RepRen1B cells assessed as inhibition of viral replication at 10 uM after 3 days by luciferase reporter gene assay relative to control. As to conditions: for inhibition at 10 µM: 72 h. The format is functional. In a few lines:
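Compound (DMSO, 10 μM final) added next day in triplicate; lycorine 1 μM served as control inhibitor. Three days on, live-cell Renilla substrate (1:1000 in phenol-red-free DME, 10% FBS) replaced medium. Luminescence measured; triplicate means compared with DMSO-alone wells.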

Series [1] deals with unidentified influenza virus. In words: Antiviral activity against Influenzae virus. The class given is functional, organism-based.
A short description of series [2]: Cytotoxicity against BHK cells infected with Dengue virus replicon assessed as cell viability at 10 uM after 3 days by CellTiter 96 aqueous one solution cell proliferation assay relative to control. The note with it: hamster, bhk, 72 h, 10 µM. The class given is cell-based, Mesocricetus auratus. In a few lines: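 DENV replicon BHK cells, 1.5 × 10^3/well, plated without antibiotic selection; next day compound in DMSO (10 μM final for screening, or eight serial dilutions), 3 days at 37°C, 5% CO2. Tetrazolium (MTS-type) reagent, absorbance 450 nm, triplicate means versus DMSO wells; CC50 = 50% reduction in proliferation; CC50s mean ± SD of two experiments, top dose 200 μM.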

The subject of a further series is Hepatitis C virus. In words: Antiviral activity against HCV. The class given is functional, organism-based. The note with it: Hepacivirus hominis.
Series [3] has as its system Human immunodeficiency virus 1. In words: Antiviral activity against HIV1. The class given is functional, organism-based.
A short description of series [4]: Cytotoxicity against BHK cells infected with West Nile virus replicon assessed as cell viability at 10 uM after 3 days by CellTiter 96 aqueous one solution cell proliferation assay relative to control. The format is cell-based, Mesocricetus auratus. The note with it: hamster, bhk, 72 h, 10 µM. The method, boiled down: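 WNV replicon BHK cells, about 3 × 10^3/well, plated without antibiotic selection; next day compound in DMSO (10 μM final for screening, or eight serial dilutions), 3 days at 37°C, 5% CO2. Tetrazolium reagent, absorbance 450 nm, triplicate means versus DMSO wells; CC50 = 50% reduction in proliferation; CC50s mean ± SD of two experiments, top dose 200 μM.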
(In general: In antiviral work, replicon cells carry a viral genome segment that copies itself.)

The subject of another series is Human betaherpesvirus 5. In words: Antiviral activity against Human cytomegalovirus. The class given is functional, organism-based.
Series [5] concerns the target Human immunodeficiency virus type 1 reverse transcriptase (Human immunodeficiency virus 1) (UniProt Q72547). In words: Inhibition of HIV1 reverse transcriptase.

Active and inactive are the calls of the source. The rule behind the calls is not given here.

With `Cc1cn([C@H]2C[C@H](NC(=O)c3ccc4ccccc4n3)[C@@H](CO[Si](C)(C)C(C)(C)C)O2)c(=O)[nH]c1=O`, the inhibition (in general, how much of the control response was suppressed) at 10 µM in the series with Dengue virus was 51%; in the series with West Nile virus it was 24%. Also, the result (in [1]; in the series with Hepatitis C virus; in series [3]; with Human betaherpesvirus 5) was inactive. Also, the results for the Activity in series [2] and in [4] were 98% and 89%, respectively. Besides, in series [5], the inhibition result is “inactive”.

Consider `COc1ccc2cc(-c3cnnn3[C@H]3C[C@H](n4cc(C)c(=O)[nH]c4=O)O[C@@H]3CO[Si](C(C)C)(C(C)C)C(C)C)ccc2c1`, for which the inhibition at 10 µM in the series on Dengue virus and in the series with West Nile virus was 98% throughout. In addition, the outcome (in series [1]; with Hepatitis C virus; in [3]; in the series with Human betaherpesvirus 5) was inactive. Further, the values for the Activity in series [2] and in series [4] were 53% and 67%, respectively. In addition, in [5], the inhibition result is “inactive”.

Take `Cc1cn([C@H]2C[C@H](n3nncc3COc3ccccc3)[C@@H](CO[Si](C)(C)C(C)(C)C)O2)c(=O)[nH]c1=O`: the inhibition at 10 µM with Dengue virus was 28%; in the series with West Nile virus, 50%. Besides, the outcome (in [1]; with Hepatitis C virus; in series [3]; with Human betaherpesvirus 5) was inactive. Also, the Activity in [2] was 84%; in series [4], 100%. In [5], the inhibition result was “inactive”.

Turning to `Cc1cn([C@H]2C[C@H](N3C(=O)CSC3c3ccccc3)[C@@H](CO[Si](C)(C)C(C)(C)C)O2)c(=O)[nH]c1=O` (mixture of isomers), the results for the inhibition at 10 µM with Dengue virus and in the series on West Nile virus were 22% and 26%, respectively. Besides, the outcome (in series [1]; with Hepatitis C virus; in [3]; in the series with Human betaherpesvirus 5) was inactive. The Activity is 98% in series [2] and 94% in [4]. Besides, the inhibition entry in series [5] was “inactive”.

`COc1ccc2cc(-c3cnnn3[C@H]3C[C@H](n4cc(C)c(=O)[nH]c4=O)O[C@@H]3CO[Si](c3ccccc3)(c3ccccc3)C(C)(C)C)ccc2c1`: the inhibition at 10 µM with Dengue virus turned out to be 100%; in the series on West Nile virus, 99%. Further, the outcome (in [1]; in the series with Hepatitis C virus; in series [3]; in the series on Human betaherpesvirus 5) was inactive. The results for the Activity in series [2] and in series [4] were 11% and 38%, respectively. For the same molecule, in series [5], the inhibition entry was “inactive”.

As for `Cc1cn([C@H]2C[C@H](NC(=O)c3c[nH]c4ccccc34)[C@@H](CO[Si](C)(C)C(C)(C)C)O2)c(=O)[nH]c1=O`, the inhibition at 10 µM with Dengue virus was 90%; in the series on West Nile virus, 19%. Moreover, the outcome (in series [1]; in the series on Hepatitis C virus; in series [3]; in the series on Human betaherpesvirus 5) was inactive. For the same molecule, the values for the Activity in series [2] and in [4] were 27% and 93%, respectively. In addition, the inhibition result in [5] is “inactive”.

Turning to `Cc1cn([C@H]2C[C@H](NC(=O)c3ccc4ccccc4c3)[C@@H](CO[Si](C)(C)C(C)(C)C)O2)c(=O)[nH]c1=O`, the figures for the inhibition at 10 µM in the series with Dengue virus and with West Nile virus were 98% and 99%, respectively. Moreover, the outcome (in [1]; in the series on Hepatitis C virus; in series [3]; in the series with Human betaherpesvirus 5) was inactive. Moreover, the figures for the Activity in [2] and in series [4] were 10% and 51%, respectively. Also, the inhibition entry in series [5] is “inactive”.

In the case of `Cc1cn([C@H]2C[C@H](NC(=O)c3ccc(N4CCOCC4)cc3)[C@@H](CO[Si](C)(C)C(C)(C)C)O2)c(=O)[nH]c1=O`, the inhibition result in the series on Dengue virus and with West Nile virus was “Active” throughout. In addition, the result (in [1]; in the series on Hepatitis C virus; in series [3]; in the series on Human betaherpesvirus 5) was inactive. Besides, the inhibition entry in series [5] was “inactive”.

In the case of `Cc1cn([C@H]2C[C@H](n3nncc3-c3cc4ccccc4c4ccccc34)[C@@H](CO[Si](C)(C)C(C)(C)C)O2)c(=O)[nH]c1=O`, the inhibition at 10 µM in the series on Dengue virus is 21%; with West Nile virus, 99%. Further, the result (in [1]; in the series on Hepatitis C virus; in series [3]; in the series on Human betaherpesvirus 5) was inactive. For the same molecule, the Activity in series [2] is recorded as 100%; in series [4] it was 69%. Moreover, the inhibition result in [5] was “inactive”.

`Cc1cn([C@H]2C[C@H](n3nncc3-c3ccc(-c4ccccc4)cc3)[C@@H](CO[Si](C)(C)C(C)(C)C)O2)c(=O)[nH]c1=O`: the inhibition at 10 µM worked out at 99% in the series on Dengue virus and 100% in the series with West Nile virus. Besides, the outcome (in series [1]; in the series on Hepatitis C virus; in series [3]; in the series on Human betaherpesvirus 5) was inactive. Further, the Activity in [2] stood at 47%; in series [4], 10%. The inhibition result in [5] is “inactive”.

For the molecule `COc1ccc2cc(C(=O)N[C@H]3C[C@H](n4cc(C)c(=O)[nH]c4=O)O[C@@H]3CO[Si](C)(C)C(C)(C)C)ccc2c1`, the inhibition at 10 µM in the series on Dengue virus was 92%; in the series on West Nile virus it was 95%. Also, the outcome (in series [1]; in the series on Hepatitis C virus; in [3]; in the series on Human betaherpesvirus 5) was inactive. Besides, the Activity in [2] is reported as 8%; in series [4], 50%. The inhibition result in series [5] is “inactive”.

As for `Cc1cn([C@H]2C[C@H](NC(=O)Nc3ccccc3)[C@@H](CO[Si](C)(C)C(C)(C)C)O2)c(=O)[nH]c1=O`, the inhibition entry with Dengue virus and with West Nile virus was “Active” in each case. Also, the outcome (in [1]; in the series on Hepatitis C virus; in series [3]; with Human betaherpesvirus 5) was inactive. For the same molecule, the inhibition entry in series [5] is “inactive”.

In the case of `Cc1cn([C@H]2C[C@H](n3nncc3-c3cccc4ccccc34)[C@@H](CO[Si](C)(C)C(C)(C)C)O2)c(=O)[nH]c1=O`, the inhibition at 10 µM was determined as 99% with Dengue virus and 100% with West Nile virus. For the same molecule, the outcome (in [1]; in the series with Hepatitis C virus; in series [3]; in the series on Human betaherpesvirus 5) was inactive. Also, the Activity in series [2] is reported as 60%; in series [4] it was 8%. For the same molecule, the inhibition entry in series [5] is “inactive”.

Turning to `Cc1cn([C@H]2C[C@H](N)[C@@H](CO[Si](C)(C)C(C)(C)C)O2)c(=O)[nH]c1=O`, the inhibition at 10 µM with Dengue virus and in the series on West Nile virus was 0% in each case. For the same molecule, the outcome (in [1]; with Hepatitis C virus; in series [3]; with Human betaherpesvirus 5) was inactive. For the same molecule, the Activity in [2] and in [4] was 100% throughout. Also, the inhibition entry in [5] was “inactive”.

(Values after ChEMBL document CHEMBL3576816, “5'-Silylated 3'-1,2,3-triazolyl Thymidine Analogues as Inhibitors of West Nile Virus and Dengue Virus” (J Med Chem, 2015).)
